Data on 55 molecules can be found in ChEMBL document CHEMBL1153722, “Design, synthesis, and characterization of peptide-based rab geranylgeranyl transferase inhibitors” (J Med Chem, 2009).

The term inhibition denotes the relative decrease from the control value, in per cent.

Square brackets hold non-standard residues; d marks the D form. Peptide text beside a SMILES is read from it. * marks the point of attachment. NMeY = CN[C@@H](Cc1ccc(O)cc1)C(=O)O; Hydrocinnamoyl = O=C(CCc1ccccc1)*; Palmitoyl = CCCCCCCCCCCCCCCC(=O)*; NMeF = CN[C@@H](Cc1ccccc1)C(=O)O; Undecanoyl = CCCCCCCCCCC(=O)*; Morpholide = C1CN(*)CCO1; Cbz = O=C(OCc1ccccc1)*; NHBn = c1ccc(CN*)cc1; NHOH = ON*

For this test, the species on record is Rattus norvegicus. As to the kind of experiment: Inhibition of rat recombinant Rab geranylgeranyltransferase at 100 uM in presence of canine Rab7 and rat REP1 NBD-FPP based continuous fluorimetric assay. The method in brief: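 Continuous fluorometric assay in 96/384-well format: 3 μM Rab7, 3 μM REP1, 9 μM NBD-FPP and 400 nM RabGGTase, with or without inhibitor. […] IC50 was calculated from three independent measurements.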
On to `O=C(CCc1ccccc1)N[C@@H](CO)C(=O)NCC(=O)N[C@@H](CO)C(=O)N1CCOCC1` (Hydrocinnamoyl-Ser-Gly-Ser-Morpholide), for which the inhibition is 83%.
The figure for `CC(C)C[C@H](NC(=O)[C@H](CO)NC(=O)[C@H](Cc1ccccc1)NC(=O)CCc1ccccc1)C(=O)OCCCl` is 97%; for `COC(=O)CNC(=O)[C@H](CO)NC(=O)[C@H](Cc1ccccc1)NC(=O)C1COC(c2ccccc2)=N1` (stereo not given in full) it is 114%.
In the case of `C[C@H](NC(=O)[C@@H](NC(=O)c1ccc(-c2ccccc2)cc1)[C@@H](C)O)C(=O)N[C@@H](CCC(N)=O)C(=O)Nc1ccc(F)c(Cl)c1`, the inhibition amounted to 100%.
The figure for `CCCCCCCCCCCC(=O)N[C@@H](Cc1ccc(O)cc1)C(=O)N[C@@H](Cc1c[nH]cn1)C(=O)N[C@@H](Cc1c[nH]cn1)C(=O)N(C)CCc1ccccn1` is 54%; for `CCCCCCCCCCCOc1ccc(C(=O)N[C@@H](Cc2ccc(O)cc2)C(=O)N[C@@H](Cc2ccc(O)cc2)C(=O)N[C@@H](Cc2ccc(O)cc2)C(=O)N(C)OC)cc1` it is 75%; for `O=C(N[C@@H](CO)C(=O)N[C@@H](Cc1ccccc1)C(=O)N[C@@H](CO)C(=O)Nc1ccc(F)cc1F)C(Br)C(Br)c1ccc(F)cc1` (stereo not given in full) it is 94%.
The value for `CCCCCCCCCCCOc1ccc(C(=O)N[C@@H](Cc2c[nH]cn2)C(=O)N[C@@H](Cc2c[nH]cn2)C(=O)N[C@@H](Cc2c[nH]cn2)C(=O)OCCN)cc1` was 101%.
The figure for `C=CCOC(=O)[C@H](Cc1ccccc1)N(C)C(=O)[C@H](Cc1ccc(OC)cc1)N(C)C(=O)[C@@H](Cc1ccc(O)cc1)NC(=O)CCc1ccccc1` is 74%; for `C[C@@H](NC(=O)CCc1ccccc1)C(=O)N[C@@H](Cc1ccccc1)C(=O)N[C@@H](CCC(N)=O)C(=O)NC1CCCCC1` it is 44%.
For `NCCOC(=O)[C@H](Cc1ccc(O)cc1)NC(=O)CCNC(=O)[C@H](Cc1c[nH]cn1)NC(=O)OCc1ccccc1`, the inhibition amounted to 100%.
On to `CCCCCCCCCCCCCC(=O)OC[C@H](NC(=O)CNC(=O)[C@H](Cc1ccccc1)NC(=O)c1coc(-c2ccccc2)n1)C(=O)O`, for which the inhibition was 38%.
For `CCCCCCCCCCC(=O)N[C@@H](Cc1ccc(O)cc1)C(=O)N[C@@H](Cc1c[nH]cn1)C(=O)N[C@@H](Cc1c[nH]cn1)C(=O)NCCCn1ccnc1`, the inhibition is 59%.
On to `CC(=O)Nc1cc(C(=O)N2CCC[C@@H]2C(=O)N[C@@H](C(=O)N[C@@H](CCC(N)=O)C(=O)NN)C(C)C)ccc1[N+](=O)[O-]`, for which the inhibition came out at 77%.
The figure for `CC[C@H](C)[C@H](NC(=O)c1ccc(-c2ccccc2)cc1)C(=O)N[C@@H](C(=O)N[C@@H](CCC(N)=O)C(=O)N1CCOCC1)C(C)C` is 92%; for `O=C(CNC(=O)c1csc(C2CCNCC2)n1)N[C@@H](Cc1ccccc1)C(=O)N[C@@H](Cc1c[nH]cn1)C(=O)O` it is 124%.
The figure for `CCCCCCCCCCCCCCCC(=O)N[C@@H](Cc1ccc(O)cc1)C(=O)N[C@@H](Cc1ccc(O)cc1)C(=O)N[C@@H](Cc1ccc(O)cc1)C(=O)OCCCl` is 114%.
On to `C=CCCCCCCCCCOC(=O)[C@H](CC(C)C)NC(=O)[C@H](COC(C)(C)C)NC(=O)[C@H](Cc1ccccc1)NC(=O)CCc1ccccc1`, for which the inhibition worked out at 108%.
On to `CCCCCCCCCCCOc1ccc(C(=O)N[C@@H](Cc2c[nH]cn2)C(=O)N[C@@H](Cc2c[nH]cn2)C(=O)N[C@@H](Cc2c[nH]cn2)C(=O)NCC(O)CO)cc1` (stereo not given in full), for which the inhibition stood at 37%.
Turning to `O=C(CNC(=O)[C@H](Cc1c[nH]cn1)NC(=O)OCc1ccccc1)N[C@@H](Cc1ccc(O)cc1)C(=O)O` (Cbz-His-Gly-Tyr-OH), the inhibition amounted to 75%.
For `NCCCCNC(=O)[C@H](Cc1ccc(O)cc1)NC(=O)[C@H](Cc1ccc(O)cc1)NC(=O)[C@H](Cc1ccc(O)cc1)NC(=O)c1ccc(F)cc1F`, the inhibition was found to be 61%.
The value for `O=C(CNC(=O)[C@@H]1CCCN1C(=O)c1coc(-c2ccccc2)n1)N[C@@H](Cc1c[nH]cn1)C(=O)Nc1ccc(F)cc1F` was 87%; that for `CC[C@H](C)[C@H](NC(=O)c1ccc(-c2ccccc2)cc1)C(=O)N[C@@H](C(=O)N[C@@H](CCC(N)=O)C(=O)Nc1cccc(Br)n1)C(C)C` was 106%; that for `COC(=O)[C@H](CC(C)C)NC(=O)[C@H](COC(C)(C)C)NC(=O)[C@H](Cc1ccccc1)NC(=O)CCc1ccccc1` was 81%.
The value for `C[C@@H](O)[C@H](NC(=O)/C=C/c1ccccc1)C(=O)N[C@@H](Cc1ccccc1)C(=O)N[C@@H](CCC(N)=O)C(=O)OCCCl` was 81%; that for `CCCCCCCCCCCOc1ccc(C(=O)N[C@@H](Cc2ccc(O)cc2)C(=O)N[C@@H](Cc2ccc(O)cc2)C(=O)N[C@@H](Cc2c[nH]cn2)C(=O)O)cc1` was 102%; that for `CON(C)C(=O)[C@H](CCC(=O)O)NC(=O)[C@H](C)NC(=O)[C@@H](NC(=O)c1ccc(-c2ccccc2)cc1)[C@@H](C)O` was 102%.
Regarding `O=C(CNC(=O)[C@H](Cc1ccc(O)cc1)NC(=O)CCc1ccc(F)cc1)N[C@@H](Cc1ccc(O)cc1)C(=O)O`, the inhibition was 86%.
The figure for `CCCCCCCCCCC(=O)N[C@@H](Cc1c[nH]cn1)C(=O)N[C@@H](Cc1ccccc1)C(=O)N[C@@H](Cc1ccc(O)cc1)C(=O)OC` (Undecanoyl-His-Phe-Tyr-OMe) is 68%.
The value for `O=C(N[C@@H](CO)C(=O)N[C@@H](Cc1ccccc1)C(=O)N[C@@H](CO)C(=O)Nc1ccccc1)C(Br)C(Br)c1ccc(F)cc1` (stereo not given in full) was 81%; that for `COC(=O)COC(=O)[C@H](Cc1ccccc1)N(C)C(=O)[C@H](Cc1ccc(OC)cc1)N(C)C(=O)[C@@H](Cc1ccc(O)cc1)NC(=O)CCc1ccccc1` was 88%.
On to `O=C(CNC(=O)[C@H](Cc1ccc(O)cc1)NC(=O)c1coc(-c2ccccc2)n1)N[C@@H](Cc1c[nH]cn1)C(=O)O`, for which the inhibition is 86%.
In the case of `O=C(CNC(=O)[C@H](Cc1c[nH]cn1)NC(=O)c1coc(-c2ccccc2)n1)N[C@@H](Cc1ccc(O)cc1)C(=O)O`, the inhibition came to 99%.
Consider `C[C@@H](NC(=O)CCc1ccccc1)C(=O)N[C@@H](Cc1ccccc1)C(=O)N[C@@H](CCC(=O)O)C(=O)NCCO`, for which the inhibition was 98%.
The value for `CCCCCCCCCCC(=O)N[C@@H](Cc1c[nH]cn1)C(=O)N[C@@H](Cc1cnc[nH]1)C(=O)N[C@@H](Cc1ccc(O)cc1)C(=O)NCC(O)CO` (stereo not given in full) was 65%; that for `CCCCCCCCCCC(=O)N[C@@H](Cc1c[nH]cn1)C(=O)N[C@@H](Cc1ccccc1)C(=O)N[C@@H](Cc1ccc(O)cc1)C(=O)NO` (Undecanoyl-His-Phe-Tyr-{NHOH}) was 89%.
Consider `O=C(CNC(=O)[C@H](Cc1c[nH]cn1)NC(=O)OCc1ccccc1)N[C@@H](Cc1ccc(O)cc1)C(=O)c1nc2ccccc2[nH]1`, for which the inhibition came out at 66%.
Regarding `O=C(CNC(=O)[C@@H]1CCCN1C(=O)c1coc(-c2ccccc2)n1)N[C@@H](Cc1ccc(O)cc1)C(=O)Nc1ccc(F)cc1F`, the inhibition was 89%.
The figure for `O=C(N[C@@H](Cc1ccc(O)cc1)C(=O)N[C@@H](Cc1ccc(O)cc1)C(=O)N[C@@H](Cc1ccc(O)cc1)C(=O)O)OCc1ccccc1` is 51%.
The figure for `CN(C(=O)[C@H](Cc1cnc[nH]1)NC(=O)OCc1ccccc1)[C@@H](Cc1ccc(O)cc1)C(=O)N(C)[C@@H](Cc1ccccc1)C(=O)O` (Cbz-His-[NMeY]-[NMeF]-OH) is 54%.
As to `O=C(CNC(=O)[C@H](Cc1cn(C(c2ccccc2)(c2ccccc2)c2ccccc2)cn1)NC(=O)c1coc(-c2ccccc2)n1)N[C@@H](Cc1cn(C(c2ccccc2)(c2ccccc2)c2ccccc2)cn1)C(=O)O`, the inhibition came to 95%.
The value for `CC[C@H](C)[C@H](NC(=O)/C=C/c1ccc(F)cc1)C(=O)N[C@@H](C)C(=O)N[C@@H](CCC(N)=O)C(=O)Nc1ccc(F)c(Cl)c1` was 46%; that for `CCCCCCCCCCC(=O)N[C@@H](Cc1ccc(O)cc1)C(=O)N[C@@H](Cc1c[nH]cn1)C(=O)N[C@@H](Cc1c[nH]cn1)C(=O)NO` (Undecanoyl-Tyr-His-His-{NHOH}) was 84%.
The figure for `O=C(CCc1ccc(F)cc1)N[C@@H](Cc1ccc(O)cc1)C(=O)NCC(=O)N[C@@H](Cc1ccc(O)cc1)C(=O)OCCCl` is 50%.
On to `CC[C@H](C)[C@H](NC(=O)/C=C/c1ccc(F)cc1)C(=O)N[C@@H](C)C(=O)N[C@@H](CCC(N)=O)C(=O)OC`, for which the inhibition was determined as 83%.
In the case of `CC#CCOC(=O)[C@H](Cc1ccccc1)NC(=O)[C@H](Cc1ccccc1)NC(=O)[C@H](CC(C)C)NC(=O)/C=C/c1ccccc1`, the inhibition came to 61%.
The value for `COC(=O)[C@H](CO)NC(=O)CNC(=O)[C@H](Cc1ccccc1)NC(=O)C1COC(c2ccccc2)=N1` (stereo not given in full) was 136%.
The figure for `O=C(CCc1ccccc1)N[C@@H](CO)C(=O)NCC(=O)N[C@@H](CO)C(=O)NCc1ccccc1` (Hydrocinnamoyl-Ser-Gly-Ser-NHBn) is 90%.
For `COc1ccc(C[C@@H](C(=O)N(C)[C@@H](Cc2ccccc2)C(=O)N2CCC(C(N)=O)CC2)N(C)C(=O)[C@@H](Cc2ccc(O)cc2)NC(=O)OCc2ccc([N+](=O)[O-])cc2)cc1`, the inhibition amounted to 75%.
On to `C[C@H](NC(=O)/C=C/c1ccc(F)cc1)C(=O)NCC(=O)N[C@@H](Cc1ccc(O)cc1)C(=O)NC1CCCCC1`, for which the inhibition amounted to 11%.
The value for `CCCCCCCCCCCCCCCC(=O)N[C@@H](Cc1ccc(O)cc1)C(=O)N[C@@H](Cc1ccc(O)cc1)C(=O)N[C@@H](Cc1ccc(O)cc1)C(=O)OC` (Palmitoyl-Tyr-Tyr-Tyr-OMe) was 49%.
The value for `CC[C@H](C)[C@H](NC(=O)c1ccc(-c2ccccc2)cc1)C(=O)N[C@@H](C(=O)N[C@@H](CCC(N)=O)C(=O)OCCCl)C(C)C` was 89%; that for `CCCCCCCCCCCOc1ccc(C(=O)N[C@@H](Cc2ccc(O)cc2)C(=O)N[C@@H](Cc2ccc(O)cc2)C(=O)N[C@@H](Cc2ccc(O)cc2)C(=O)NCc2ccc(F)cc2F)cc1` was 99%; that for `COC(=O)[C@H](CC(C)C)NC(=O)[C@H](CO)NC(=O)[C@H](Cc1ccccc1)NC(=O)/C=C/c1ccc(F)cc1` was 57%.
The figure for `O=C(CCNC(=O)[C@H](Cc1c[nH]cn1)NC(=O)OCc1ccccc1)N[C@@H](Cc1ccc(O)cc1)C(=O)Nc1nccs1` is 73%.
